Results taken from ChEMBL document CHEMBL5365503, “Design and Synthesis of 1,3,5-Triazines or Pyrimidines Containing Dithiocarbamate Moiety as PI3Kα Selective Inhibitors” (ACS Med Chem Lett, 2023).

Tests used:
[1] = target: Phosphatidylinositol 4,5-bisphosphate 3-kinase catalytic subunit alpha isoform (Homo sapiens, UniProt P42336); experiment: Inhibition of N-terminal GST-fused full-length human PI3Kalpha (1 to 1068 residues) expressed in baculovirus expression system using PIP2 as substrate incubated for 1 hr in presence of ATP by ADP-Glo assay
[2] = Metabolic stability in rat liver microsomes assessed as half life […] measured upto 60 mins in presence of NADPH by LC-MS/MS analysis; assay type: ADME, Microsome
[3] = Metabolic stability in rat liver assessed as intrinsic clearance […] measured upto 60 mins in presence of NADPH by LC-MS/MS analysis; assay type: ADME; conditions: read-out: CLH
[4] = Toxicity in BALB/c mouse xenografted with human U-87 MG cells assessed as animal mortality at 40 mg/kg/day, ip for 16 days; assay type: organism-based; conditions: in vivo, 384 h, time 16 day
Method in brief: (§1)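 U87-MG xenograft mice treated once tumours averaged ~100 mm³. Dosing was 40 mg/kg/day intraperitoneally, once daily for 16 days. Tumour volume and body weight of each mouse were recorded on days 1, 4, 8, 11, 15 and 17.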

[5] = Metabolic stability in rat liver microsomes assessed as compound remaining […] measured upto 60 mins in presence of NADPH by LC-MS/MS analysis; assay type: ADME, Microsome; conditions: read-out: Stability
[6] = Toxicity in BALB/c mouse xenografted with human U-87 MG cells assessed as drug tolerance at 40 mg/kg/day, ip for 16 days; assay type: organism-based; conditions: in vivo, 384 h, time 16 day; method in brief: as §1
[7] = tested on: U-87 MG; experiment: Antiproliferative activity against human U-87 MG cells assessed as inhibition of cell proliferation incubated for 96 hrs by MTT assay; assay type: functional, cell-based, U-87MG ATCC
[8] = tested on: U-87 MG; experiment: Antitumor activity against human U-87 MG cells xenografted in BALB/c mouse assessed as tumor growth inhibition at 40 mg/kg/day, ip for 16 days relative to control; assay type: functional, U-87MG ATCC; conditions: 384 h, time 16 day, read-out: TGI
Method in brief: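 U87-MG xenografts in mice; dosing began once mean tumor volume reached about 100 mm³. Given 40 mg/kg/day intraperitoneally, once daily for 16 days.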

[9] = tested on: HCT-116; experiment: Antiproliferative activity against human HCT-116 cells assessed as inhibition of cell proliferation incubated for 96 hrs by MTT assay; assay type: functional, cell-based; conditions: HCT-116, 96 h
[10] = target: T1, Phosphatidylinositol 4,5-bisphosphate 3-kinase catalytic subunit delta isoform (Homo sapiens, UniProt O00329); experiment: Inhibition of N-terminal 6xHis-tagged recombinant full-length human PI3Kdelta expressed in baculovirus infected Sf21 insect cells by ADP-Glo assay
T1 sequence (O00329 whole entry): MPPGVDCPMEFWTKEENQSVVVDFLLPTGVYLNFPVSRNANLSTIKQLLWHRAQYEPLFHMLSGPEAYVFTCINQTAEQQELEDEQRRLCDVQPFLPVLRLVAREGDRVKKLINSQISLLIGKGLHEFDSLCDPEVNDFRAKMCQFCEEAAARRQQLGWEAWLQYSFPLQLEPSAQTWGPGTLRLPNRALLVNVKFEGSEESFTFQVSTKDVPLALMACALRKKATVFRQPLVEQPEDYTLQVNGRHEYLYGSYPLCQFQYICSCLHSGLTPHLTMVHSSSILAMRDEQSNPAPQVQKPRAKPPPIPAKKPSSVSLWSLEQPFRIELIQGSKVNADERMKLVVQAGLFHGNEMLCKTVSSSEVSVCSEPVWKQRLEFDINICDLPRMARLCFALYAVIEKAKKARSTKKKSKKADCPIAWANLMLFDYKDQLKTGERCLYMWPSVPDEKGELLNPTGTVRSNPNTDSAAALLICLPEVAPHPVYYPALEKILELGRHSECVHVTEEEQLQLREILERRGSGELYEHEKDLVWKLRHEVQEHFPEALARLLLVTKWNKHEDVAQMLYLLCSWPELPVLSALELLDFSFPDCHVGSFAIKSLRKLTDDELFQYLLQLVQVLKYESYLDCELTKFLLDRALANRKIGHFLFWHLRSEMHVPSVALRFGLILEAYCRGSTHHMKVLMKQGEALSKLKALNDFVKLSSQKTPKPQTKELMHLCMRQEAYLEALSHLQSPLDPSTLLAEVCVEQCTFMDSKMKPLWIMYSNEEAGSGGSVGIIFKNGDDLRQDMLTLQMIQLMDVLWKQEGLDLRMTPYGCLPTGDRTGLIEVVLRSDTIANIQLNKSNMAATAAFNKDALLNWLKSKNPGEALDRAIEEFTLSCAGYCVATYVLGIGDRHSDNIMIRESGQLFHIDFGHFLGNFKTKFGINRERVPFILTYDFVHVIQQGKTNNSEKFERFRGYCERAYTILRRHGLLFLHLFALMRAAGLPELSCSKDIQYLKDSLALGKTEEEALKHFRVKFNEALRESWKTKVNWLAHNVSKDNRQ

[11] = Metabolic stability in rat liver microsomes assessed as compound remaining […] measured upto 60 mins by LC-MS/MS analysis; assay type: ADME, Microsome; conditions: read-out: Stability
[12] = Toxicity in BALB/c mouse xenografted with human U-87 MG cells assessed as body weight loss at 40 mg/kg/day, ip for 16 days; assay type: organism-based; conditions: in vivo, 384 h, time 16 day; method in brief: as §1
[13] = target: Phosphatidylinositol 4,5-bisphosphate 3-kinase catalytic subunit gamma isoform (Homo sapiens, UniProt P48736); experiment: Inhibition of human PI3Kgamma expressed in baculovirus infected Sf21 insect cells by ADP-Glo assay
[14] = Metabolic stability in rat liver microsomes assessed as intrinsic clearance […] measured upto 60 mins in presence of NADPH by LC-MS/MS analysis; assay type: ADME, Microsome; conditions: read-out: CLH
[15] = target: Phosphatidylinositol 4,5-bisphosphate 3-kinase catalytic subunit beta isoform (Homo sapiens, UniProt P42338); experiment: Inhibition of N-terminal 6xHis-tagged recombinant, full length human PI3Kbeta by ADP-Glo assay
Phosphatidylinositol 4,5-bisphosphate 3-kinase catalytic subunit beta isoform, sequence (P42338 whole entry, canonical isoform): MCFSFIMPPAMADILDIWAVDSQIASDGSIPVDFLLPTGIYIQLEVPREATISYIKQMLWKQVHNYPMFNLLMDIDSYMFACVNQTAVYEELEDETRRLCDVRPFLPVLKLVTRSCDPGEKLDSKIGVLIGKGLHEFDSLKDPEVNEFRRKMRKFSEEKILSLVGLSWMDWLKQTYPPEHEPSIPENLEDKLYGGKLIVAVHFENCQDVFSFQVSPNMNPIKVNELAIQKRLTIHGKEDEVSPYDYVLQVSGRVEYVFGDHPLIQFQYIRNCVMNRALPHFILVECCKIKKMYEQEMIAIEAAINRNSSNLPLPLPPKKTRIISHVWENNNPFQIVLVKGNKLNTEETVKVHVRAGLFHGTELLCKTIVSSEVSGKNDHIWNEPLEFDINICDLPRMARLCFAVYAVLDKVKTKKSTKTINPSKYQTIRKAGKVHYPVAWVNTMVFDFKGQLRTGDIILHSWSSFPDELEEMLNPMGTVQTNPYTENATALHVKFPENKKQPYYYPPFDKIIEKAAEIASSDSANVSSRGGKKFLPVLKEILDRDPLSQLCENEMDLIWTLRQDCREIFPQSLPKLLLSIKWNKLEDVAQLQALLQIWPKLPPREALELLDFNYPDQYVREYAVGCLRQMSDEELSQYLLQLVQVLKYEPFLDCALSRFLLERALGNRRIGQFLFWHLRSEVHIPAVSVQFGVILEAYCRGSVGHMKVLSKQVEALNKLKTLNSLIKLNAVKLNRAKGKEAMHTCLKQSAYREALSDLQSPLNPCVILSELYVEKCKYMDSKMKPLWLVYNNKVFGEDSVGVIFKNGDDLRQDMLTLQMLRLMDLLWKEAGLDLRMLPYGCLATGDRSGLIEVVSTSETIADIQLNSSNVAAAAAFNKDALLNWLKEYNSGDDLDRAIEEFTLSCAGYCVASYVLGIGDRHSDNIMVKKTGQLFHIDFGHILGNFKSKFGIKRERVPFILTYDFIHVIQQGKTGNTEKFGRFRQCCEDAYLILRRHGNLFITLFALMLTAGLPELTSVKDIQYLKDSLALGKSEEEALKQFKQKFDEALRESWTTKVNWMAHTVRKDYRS

Phosphatidylinositol 4,5-bisphosphate 3-kinase catalytic subunit alpha isoform, sequence (P42336 whole entry, the tested form may be a part, canonical isoform): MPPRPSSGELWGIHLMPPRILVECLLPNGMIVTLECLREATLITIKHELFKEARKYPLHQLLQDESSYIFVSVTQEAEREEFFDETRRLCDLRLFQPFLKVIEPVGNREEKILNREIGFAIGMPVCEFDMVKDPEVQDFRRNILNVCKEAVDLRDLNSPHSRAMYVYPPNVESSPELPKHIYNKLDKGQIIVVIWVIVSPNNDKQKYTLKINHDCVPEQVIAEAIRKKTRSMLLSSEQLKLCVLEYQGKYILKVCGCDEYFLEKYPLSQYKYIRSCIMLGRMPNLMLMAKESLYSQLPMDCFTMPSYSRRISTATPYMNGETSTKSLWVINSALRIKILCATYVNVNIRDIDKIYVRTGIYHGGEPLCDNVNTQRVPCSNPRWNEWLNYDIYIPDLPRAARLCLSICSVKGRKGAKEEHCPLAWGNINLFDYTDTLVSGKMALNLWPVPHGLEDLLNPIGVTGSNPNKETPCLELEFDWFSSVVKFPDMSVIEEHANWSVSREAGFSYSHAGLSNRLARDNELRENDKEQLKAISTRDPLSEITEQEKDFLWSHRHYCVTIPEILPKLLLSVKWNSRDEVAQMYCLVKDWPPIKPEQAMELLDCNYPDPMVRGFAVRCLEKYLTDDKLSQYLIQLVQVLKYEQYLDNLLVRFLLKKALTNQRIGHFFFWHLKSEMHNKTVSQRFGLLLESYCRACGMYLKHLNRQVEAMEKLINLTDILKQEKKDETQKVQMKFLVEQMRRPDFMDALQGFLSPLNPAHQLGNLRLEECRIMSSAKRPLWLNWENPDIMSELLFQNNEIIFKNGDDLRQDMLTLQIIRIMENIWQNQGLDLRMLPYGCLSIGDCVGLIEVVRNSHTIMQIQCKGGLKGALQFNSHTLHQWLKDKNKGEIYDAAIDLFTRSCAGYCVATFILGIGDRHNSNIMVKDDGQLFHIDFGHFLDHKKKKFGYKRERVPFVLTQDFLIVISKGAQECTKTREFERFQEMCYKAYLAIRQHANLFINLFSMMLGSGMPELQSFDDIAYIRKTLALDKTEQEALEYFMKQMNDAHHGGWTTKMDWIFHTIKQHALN
Phosphatidylinositol 4,5-bisphosphate 3-kinase catalytic subunit gamma isoform, sequence (P48736 whole entry, canonical isoform): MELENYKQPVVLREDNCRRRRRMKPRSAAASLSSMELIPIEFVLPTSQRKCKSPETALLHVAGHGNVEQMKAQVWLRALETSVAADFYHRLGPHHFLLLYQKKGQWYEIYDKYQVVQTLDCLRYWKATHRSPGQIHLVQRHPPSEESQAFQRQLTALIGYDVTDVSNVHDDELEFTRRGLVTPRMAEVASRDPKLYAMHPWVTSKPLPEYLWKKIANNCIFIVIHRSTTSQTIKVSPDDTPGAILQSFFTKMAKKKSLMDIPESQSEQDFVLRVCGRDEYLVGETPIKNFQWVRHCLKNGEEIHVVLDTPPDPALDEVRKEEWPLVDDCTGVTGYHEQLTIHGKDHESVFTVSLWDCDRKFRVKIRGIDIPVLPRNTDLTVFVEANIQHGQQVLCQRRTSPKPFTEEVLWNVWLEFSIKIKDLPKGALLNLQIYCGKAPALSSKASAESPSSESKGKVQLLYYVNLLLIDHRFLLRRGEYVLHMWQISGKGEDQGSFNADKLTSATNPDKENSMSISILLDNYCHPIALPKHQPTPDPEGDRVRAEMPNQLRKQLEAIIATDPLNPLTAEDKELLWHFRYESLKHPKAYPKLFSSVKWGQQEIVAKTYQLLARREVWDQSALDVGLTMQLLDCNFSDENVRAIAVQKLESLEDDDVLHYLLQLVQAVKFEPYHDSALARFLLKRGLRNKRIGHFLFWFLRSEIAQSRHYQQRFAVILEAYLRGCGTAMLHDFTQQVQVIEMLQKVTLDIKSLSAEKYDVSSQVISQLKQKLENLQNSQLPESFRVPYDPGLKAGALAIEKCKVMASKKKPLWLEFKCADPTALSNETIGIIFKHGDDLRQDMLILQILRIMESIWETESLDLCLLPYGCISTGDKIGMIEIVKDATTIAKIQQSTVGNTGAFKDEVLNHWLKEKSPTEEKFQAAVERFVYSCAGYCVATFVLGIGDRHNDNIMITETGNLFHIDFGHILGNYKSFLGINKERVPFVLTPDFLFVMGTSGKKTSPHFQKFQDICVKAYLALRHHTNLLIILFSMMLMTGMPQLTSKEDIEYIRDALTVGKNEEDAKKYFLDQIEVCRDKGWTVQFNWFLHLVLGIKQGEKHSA

With `COc1cccc2c1nc(C(F)F)n2-c1nc(N2CCOCC2)nc(N2CCN(C(=S)SCCN3CCCC3)CC2)n1` the IC50 [1] was 0.02 µM.
For `CCN(CC)CCSC(=S)N1CCN(c2nc(N3CCOCC3)nc(-n3c(C(F)F)nc4c(OC)cccc43)n2)CC1`, the IC50 [1] was 0.038 µM.
`COc1cccc2c1nc(C(F)F)n2-c1nc(N2CCOCC2)nc(N2CCN(C(=S)SCCN3CCOCC3)CC2)n1` showed an IC50 [1] of 0.029 µM.
For `COc1cccc2c1nc(C(F)F)n2-c1nc(N2CCOCC2)cc(N2CCN(C(=S)SCC(=O)NC3CCCC3)CC2)n1`, the IC50 [1] was 0.034 µM.
`COc1cccc2c1nc(C(F)F)n2-c1nc(N2CCOCC2)nc(N2CCN(C(=S)SCC(=O)N3CCN(S(C)(=O)=O)CC3)CC2)n1` gave a half-life [2] of 21.5 min, an IC50 [1] of 0.0012 µM and a CLint scaled [3] of 116 mL/min/kg. The Activity [4] was “Non-Toxic”, the remaining at 1 h [5] was 11.2% and the Activity [6] was “Non-Toxic”. The IC50 [7] was 1.25 µM, the inhibition in vivo at 40 mg/kg/day [8] was 42% and the IC50 [9] was 0.83 µM. For the same compound, the IC50 [10] was greater than 0.05 µM, the remaining at 1 h [11] was 68.2% and the Activity [12] was “Non-Toxic”. The IC50 [13] was 0.042 µM, the microsomal CLint [14] was 64 µL/min/mg and the IC50 [15] was greater than 0.05 µM.
In the case of `COc1cccc2c1nc(C(F)F)n2-c1nc(N2CCOCC2)nc(N2CCN(C(=S)SCC(N)=O)CC2)n1`, the IC50 [1] is reported as 0.0016 µM.
`COc1cccc2c1nc(C(F)F)n2-c1nc(N2CCOCC2)nc(N2CCN(C(=S)SCC(=O)NC3CCC3)CC2)n1` gave an IC50 [1] of 0.0016 µM.
In the case of `COc1cccc2c1nc(C(F)F)n2-c1nc(N2CCOCC2)nc(N2CCN(C(=S)SCCN(C)C)CC2)n1`, the IC50 [1] is reported as 0.063 µM.
`COc1cccc2c1nc(C(F)F)n2-c1nc(N2CCOCC2)cc(N2CCN(C(=S)SCC(=O)NC3CCCCC3)CC2)n1` gave an IC50 [1] of 0.012 µM.
`COc1cccc2c1nc(C(F)F)n2-c1nc(N2CCOCC2)nc(N2CCN(C(=S)SCC(=O)NC3CCCCC3)CC2)n1` gave an IC50 [1] of 0.0051 µM.
In the case of `COc1cccc2c1nc(C(F)F)n2-c1nc(N2CCOCC2)cc(N2CCN(C(=S)SCC(=O)NC3CCC3)CC2)n1`, the IC50 [1] is reported as 0.0033 µM.
`COc1cccc2c1nc(C(F)F)n2-c1nc(N2CCOCC2)cc(N2CCN(C(=S)SCCN3CCOCC3)CC2)n1` gave an IC50 [1] of 0.081 µM.
For `COc1cccc2c1nc(C(F)F)n2-c1nc(N2CCOCC2)cc(N2CCN(C(=S)SCC(=O)N3CCOCC3)CC2)n1`, the IC50 [1] was 0.0012 µM, the IC50 [7] was 1.22 µM and the IC50 [9] was 1.53 µM. For the same compound, the IC50 [10] was greater than 0.05 µM, the IC50 [13] was 0.035 µM and the IC50 [15] was greater than 0.05 µM.
In the case of `CCN(CC)C(=O)CSC(=S)N1CCN(c2cc(N3CCOCC3)nc(-n3c(C(F)F)nc4c(OC)cccc43)n2)CC1`, the IC50 [1] is reported as 0.0013 µM.
For `COc1cccc2c1nc(C(F)F)n2-c1nc(N2CCOCC2)nc(N2CCN(C(=S)SCC(=O)N3CCCC3)CC2)n1`, the IC50 [1] was 0.0009 µM.
`COc1cccc2c1nc(C(F)F)n2-c1nc(N2CCOCC2)nc(N2CCN(C(=S)SCCN3CCCCC3)CC2)n1` gave an IC50 [1] of 0.042 µM.
For `COc1cccc2c1nc(C(F)F)n2-c1nc(N2CCOCC2)nc(N2CCN(C(=S)SCC(=O)NC3CCCC3)CC2)n1`, the IC50 [1] was 0.0028 µM.
With `COc1cccc2c1nc(C(F)F)n2-c1nc(N2CCOCC2)nc(N2CCN(C(=S)SCC(=O)N3CCN(C4CCCC4)CC3)CC2)n1` the IC50 [1] was 0.0025 µM.
Work on `COc1cccc2c1nc(C(F)F)n2-c1nc(N2CCOCC2)cc(N2CCN(C(=S)SCC(=O)NC3CC3)CC2)n1` yielded an IC50 [1] of 0.0027 µM.
For `COc1cccc2c1nc(C(F)F)n2-c1nc(N2CCOCC2)nc(N2CCN(C(=S)SCC(=O)N3CCOCC3)CC2)n1`, the IC50 [1] was 0.0007 µM, the IC50 [7] was 0.6 µM and the IC50 [9] was 1.11 µM.
In the case of `COCCSC(=S)N1CCN(c2nc(N3CCOCC3)nc(-n3c(C(F)F)nc4c(OC)cccc43)n2)CC1`, the IC50 [1] is reported as 0.021 µM.
In the case of `COc1cccc2c1nc(C(F)F)n2-c1nc(N2CCOCC2)nc(N2CCN(C(=S)SCCN3CCN(C)CC3)CC2)n1`, the IC50 [1] is reported as 0.0091 µM.
In the case of `COc1cccc2c1nc(C(F)F)n2-c1nc(N2CCOCC2)nc(N2CCN(C(=S)SCC(=O)N3CCN(C)CC3)CC2)n1`, the IC50 [1] is reported as 0.0014 µM, the IC50 [7] is reported as 1.67 µM and the IC50 [9] is reported as 0.98 µM.
`COc1cccc2c1nc(C(F)F)n2-c1nc(N2CCOCC2)cc(N2CCN(C(=S)SCCN(C)C)CC2)n1` gave an IC50 [1] of 0.034 µM.
For `COc1cccc2c1nc(C(F)F)n2-c1nc(N2CCOCC2)cc(N2CCN(C(=S)SCC(N)=O)CC2)n1`, the IC50 [1] was 0.0025 µM.
Compound `COCCSC(=S)N1CCN(c2cc(N3CCOCC3)nc(-n3c(C(F)F)nc4c(OC)cccc43)n2)CC1` has an IC50 [1] of 0.017 µM.
`COc1cccc2c1nc(C(F)F)n2-c1nc(N2CCOCC2)nc(N2CCN(C(=S)SCC(=O)N(C)C)CC2)n1` showed an IC50 [1] of 0.0008 µM, an IC50 [7] of 1.1 µM and an IC50 [9] of 2.78 µM.
In the case of `COc1cccc2c1nc(C(F)F)n2-c1nc(N2CCOCC2)nc(N2CCN(C(=S)SCC(=O)NC3CC3)CC2)n1`, the IC50 [1] is reported as 0.0014 µM.
For `COc1cccc2c1nc(C(F)F)n2-c1nc(N2CCOCC2)cc(N2CCN(C(=S)SCC(=O)N3CCCC3)CC2)n1`, the IC50 [1] was 0.0014 µM, the IC50 [7] was 1.99 µM and the IC50 [9] was 1.23 µM.
`COc1cccc2c1nc(C(F)F)n2-c1nc(N2CCOCC2)cc(N2CCN(C(=S)SCC(=O)N(C)C)CC2)n1` gave an IC50 [1] of 0.0018 µM, an IC50 [7] of 2.04 µM and an IC50 [9] of 2.2 µM. For the same compound, the IC50 [10] was greater than 0.05 µM, the IC50 [13] was 0.033 µM and the IC50 [15] was greater than 0.05 µM.
For `CCN(CC)C(=O)CSC(=S)N1CCN(c2nc(N3CCOCC3)nc(-n3c(C(F)F)nc4c(OC)cccc43)n2)CC1`, the IC50 [1] was 0.0011 µM.
With `COc1cccc2c1nc(C(F)F)n2-c1nc(N2CCOCC2)cc(N2CCN(C(=S)SCCN3CCN(C)CC3)CC2)n1` the IC50 [1] was 0.12 µM.
With `FC(F)c1nc2ccccc2n1-c1nc(N2CCOCC2)nc(N2CCOCC2)n1` [ZSTK-474] the half-life [2] was 25.7 min, the CLint scaled [3] was 97 mL/min/kg and the Activity [4] was “Non-Toxic”. For the same compound, the remaining at 1 h [5] was 19.6%, the Activity [6] was “Non-Toxic” and the IC50 [7] was 0.13 µM. It also gave an inhibition in vivo at 40 mg/kg/day [8] of 72%, an IC50 [9] of 0.71 µM and a remaining at 1 h [11] of 100%. The Activity [12] was “Non-Toxic” and the microsomal CLint [14] was 54 µL/min/mg.
